Assay results from ChEMBL document CHEMBL1122293, “Synthesis, evaluation of chemical reactivity, and murine antineoplastic activity of 2-hydroxy-5-(3,4-dichlorophenyl)-6,7-bis(hydroxymethyl)-2,3-dihydro-1H- pyrrolizine bis(2-propylcarbamate) and 2-acyloxy derivatives as potential water-soluble prodrugs” (J Med Chem, 1983).
In brackets after ≈: the same amount, converted by molar mass.

Tests used:
P388 [1] = experiment: Weight difference at 50 mg/kg (ip)against P388 Lymphocytic Leukemia in mice; type: functional, Mus musculus
In short: (§1)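 Male CDF1 mice given 6×10^6 leukemia cells ip. Five daily ip doses beginning 24 h later, as Klucel suspension or aqueous solution. Acute toxicity on day 5; survival assessed on day 30. Weight difference reported as treated minus control (g).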

P388 [2] = experiment: Median survival time of test animals compared to controls at 100 mg/kg (ip) against P388 Lymphocytic Leukemia in mice; type: functional, Mus musculus
In short: (§2)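 P388 leukemia cells were inoculated ip into male CDF1 mice. Treatment began 24 h later, given ip as five daily doses, either as a Klucel (hydroxypropylcellulose) suspension or as an aqueous solution. Acute toxicity was assessed on day 5 and results were read on day 30. The value is median survival of treated versus control mice, as % T/C.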

P388 [3] = experiment: Median survival time of test animals compared to controls at 12.5 mg/kg (ip) against P388 Lymphocytic Leukemia in mice; type: functional, Mus musculus
In short: (§3)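 P388 leukemia cells inoculated ip into male CDF1 mice; ip treatment started 24 h later, five daily doses, as Klucel (hydroxypropylcellulose) suspension or aqueous solution. Acute toxicity on day 5. Day-30 median survival of treated versus control mice expressed as % T/C. Weight difference is treated minus control, in grams.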

P388 [4] = experiment: Median survival time of test animals compared to controls at 25 mg/kg (ip) against P388 Lymphocytic Leukemia in mice; type: functional, Mus musculus; in short: as §2
P388 [5] = experiment: Median survival time of test animals compared to controls at 50 mg/kg (ip) against P388 Lymphocytic Leukemia in mice; type: functional, Mus musculus; in short: as §2
P388 [6] = experiment: Log of the tumor cell population at the end of treatment at 100 mg/kg (ip) against P388 Lymphocytic Leukemia in mice; type: functional, Mus musculus
P388 [7] = experiment: Log of the tumor cell population at the end of treatment at 12.5 mg/kg (ip) against P388 Lymphocytic Leukemia in mice; type: functional, Mus musculus
P388 [8] = experiment: Log of the tumor cell population at the end of treatment at 25 mg/kg (ip) against P388 Lymphocytic Leukemia in mice; type: functional, Mus musculus
P388 [9] = experiment: Log of the tumor cell population at the end of treatment at 50 mg/kg (ip) against P388 Lymphocytic Leukemia in mice; type: functional, Mus musculus
P388 [10] = experiment: Weight difference at 25 mg/kg (ip)against P388 Lymphocytic Leukemia in mice; type: functional, Mus musculus; in short: as §1
P388 [11] = experiment: Weight difference at 100 mg/kg (ip)against P388 Lymphocytic Leukemia in mice; type: functional, Mus musculus; in short: as §1
P388 [12] = experiment: Weight difference at 12.5 mg/kg (ip)against P388 Lymphocytic Leukemia in mice; type: functional, Mus musculus; in short: as §3
[13] = Water solubility of the compound; type: ADME; settings: read-out: S
In short: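 Excess bis(carbamate) (30-60 mg) in 2 mL distilled water, vortexed 10 min, filtered through Teflon wool and diluted. UV absorbance read at 291 nm. Concentration from a linear Beer's law calibration made with a salt standard (r = 0.998).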

B16 [14] = experiment: No. of cures on day 60 at 10 mg/kg (ip) against B16 melanocarcinoma in mice; type: functional, Mus musculus
In short: (§4)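 Female BDF1 mice given ip 0.5 mL of tumor brei (1.0 g tissue per 10 mL). Nine daily ip doses beginning 24 h later, as Klucel suspensions or a water/Tween-80 suspension. Acute toxicity scored day 5; survival read day 60. Cures counted per 10-animal group at day 60; weight difference reported as treated minus control (g).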

B16 [15] = experiment: No. of cures on day 60 at 20 mg/kg (ip) against B16 melanocarcinoma in mice; type: functional, Mus musculus; in short: as §4
B16 [16] = experiment: No. of cures on day 60 at 40 mg/kg (ip) against B16 melanocarcinoma in mice; type: functional, Mus musculus; in short: as §4
B16 [17] = experiment: No. of cures on day 60 at 5 mg/kg (ip) against B16 melanocarcinoma in mice; type: functional, Mus musculus; in short: as §4
B16 [18] = experiment: No. of cures on day 60 at 80 mg/kg (ip) against B16 melanocarcinoma in mice; type: functional, Mus musculus; in short: as §4
B16 [19] = experiment: Median survival time of test animals compared to controls at 10 mg/kg (ip) against B16 melanocarcinoma in mice; type: functional, Mus musculus
In short: (§5)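 Female BDF1 mice received B16 tumor brei ip (0.5 mL of 1.0 g tissue per 10 mL). From 24 h later they got nine daily ip doses, suspended in Klucel or water/Tween-80. Acute toxicity was assessed on day 5 and survival was evaluated on day 60. The value is median survival as % T/C, with 10 mice per group and a positive control run in parallel.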

B16 [20] = experiment: Median survival time of test animals compared to controls at 20 mg/kg (ip) against B16 melanocarcinoma in mice; type: functional, Mus musculus; in short: as §5
B16 [21] = experiment: Median survival time of test animals compared to controls at 40 mg/kg (ip) against B16 melanocarcinoma in mice; type: functional, Mus musculus; in short: as §5
B16 [22] = experiment: Median survival time of test animals compared to controls at 5 mg/kg (ip) against B16 melanocarcinoma in mice; type: functional, Mus musculus; in short: as §5
B16 [23] = experiment: Median survival time of test animals compared to controls at 80 mg/kg (ip) against B16 melanocarcinoma in mice; type: functional, Mus musculus; in short: as §5
B16 [24] = experiment: Weight difference at 10 mg/kg (ip)against B16 melanocarcinoma in mice; type: functional, Mus musculus; in short: as §4
B16 [25] = experiment: Weight difference at 20 mg/kg (ip) against B16 melanocarcinoma in mice; type: functional, Mus musculus; in short: as §4
B16 [26] = experiment: Weight difference at 40 mg/kg (ip)against B16 melanocarcinoma in mice; type: functional, Mus musculus; in short: as §4
B16 [27] = experiment: Weight difference at 5 mg/kg (ip)against B16 melanocarcinoma in mice; type: functional, Mus musculus; in short: as §4
B16 [28] = experiment: Weight difference at 80 mg/kg (ip) against B16 melanocarcinoma in mice; type: functional, Mus musculus; in short: as §4
P388 [29] = experiment: Weight difference at 6.25 mg/kg (ip)against P388 Lymphocytic Leukemia in mice; type: functional, Mus musculus; in short: as §1
P388 [30] = experiment: Median survival time of test animals compared to controls at 6.25 mg/kg (ip) against P388 Lymphocytic Leukemia in mice; type: functional, Mus musculus; in short: as §2
P388 [31] = experiment: Log of the tumor cell population at the end of treatment at 6.25 mg/kg (ip) against P388 Lymphocytic Leukemia in mice; type: functional, Mus musculus

| Structure (SMILES) | Weight change (P388 [1]) | T/C (P388 [2]) | T/C (P388 [3]) | T/C (P388 [4]) | T/C (P388 [5]) | Log cell kill (P388 [6]) | Log cell kill (P388 [7]) | Log cell kill (P388 [8]) | Log cell kill (P388 [9]) | Weight change (P388 [10]) | Weight change (P388 [11]) | Weight change (P388 [12]) | solubility [13] | half-life (Half life was determined) | also measured |
| --- | --- | --- | --- | --- | --- | --- | --- | --- | --- | --- | --- | --- | --- | --- | --- |
| CC(C)NC(=O)OCc1c(COC(=O)NC(C)C)c(-c2ccc(Cl)c(Cl)c2)n2c1CC(OC(=O)CCC(=O)O)C2.CN(C)c1ccncc1 (stereo unspecified) | -2.2 g | 125% | 106% | 107% | 111% | -1.08 | -1.45 | -1.44 | -1.39 | -1.2 g | -1.8 g | -1.3 g | 30 mM | 2.55 h |  |
| CC(C)NC(=O)OCc1c(COC(=O)NC(C)C)c(-c2ccc(Cl)c(Cl)c2)n2c1CC(O)C2 (stereo unspecified) | -5.6 g | 166% | 147% | 145% | 150% | 2.16 | 0.62 | 0.46 | 0.85 | -3.8 g | -6.3 g | -2.7 g | 0.0402 mM (≈ 20 µg/mL) | 0.517 h | Cures (B16 [14]): 0; Cures (B16 [15]): 0; Cures (B16 [16]): 4; Cures (B16 [17]): 0; Cures (B16 [18]): 0; T/C (B16 [19]): 143%; T/C (B16 [20]): 196%; T/C (B16 [21]): 223%; T/C (B16 [22]): 129%; T/C (B16 [23]): 101%; Weight change (B16 [24]): 0.2 g; Weight change (B16 [25]): 0 g; Weight change (B16 [26]): -0.9 g; Weight change (B16 [27]): 0.1 g; Weight change (B16 [28]): -2.4 g; Weight change (P388 [29]): -2.1 g; T/C (P388 [30]): 140%; Log cell kill (P388 [31]): 0.08 |
